Laboratory results published in ChEMBL document CHEMBL3046806, “Synthesis and herbicidal activity of novel 3-aminocarbonyl-2-oxazolidinethione derivatives containing a substituted pyridine ring” (2006).
Calls of active or inactive are those of the source. The rule behind the calls is not given here.

Experiments:
Echinochloa crus-galli [1] = experiment: Herbicidal activity against Echinochloa crus-galli (barnyard grass) assessed as growth inhibition rate at 100 mg/L 7 days post compound treatment; type: functional; conditions: 168 h, read-out: GI
Summary of the method: (§1)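 Compound dissolved in DMF and diluted to the test concentration with water containing emulsifier 0201 (anionic/nonionic surfactant, 0.1 g L-1). Seeds were sown once the agar cooled and kept at 24 ± 1 °C under 3000 lx light for 7 days. Read-out was root growth inhibition (%) versus control, in three replicates of 150 seeds per species per concentration.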

Echinochloa crus-galli [2] = experiment: Herbicidal activity against Echinochloa crus-galli (barnyard grass) assessed as induction of yellow symptoms of leaves 7 days post compound treatment; type: functional, organism-based
Eclipta prostrata = experiment: Herbicidal activity against Eclipta prostrata assessed as growth inhibition rate at 100 mg/L 7 days post compound treatment; type: functional; conditions: 168 h, read-out: GI; summary of the method: as §1
Echinochloa crus-galli [3] = experiment: Herbicidal activity against Echinochloa crus-galli (barnyard grass) assessed as induction weed albinism 7 days post compound treatment; type: functional, organism-based
Digitaria sanguinalis = experiment: Herbicidal activity against Digitaria sanguinalis (hairy crabgrass) assessed as growth inhibition rate at 100 mg/L 7 days post compound treatment; type: functional; conditions: 168 h, read-out: GI; summary of the method: as §1
[4] = tested on: Brassica rapa subsp. oleifera; experiment: Herbicidal activity against Brassica rapa subsp. oleifera assessed as growth inhibition rate at 100 mg/L 7 days post compound treatment; type: functional; conditions: 168 h, read-out: GI; summary of the method: as §1
Sorghum bicolor = experiment: Herbicidal activity against Sorghum bicolor assessed as growth inhibition rate at 100 mg/L 7 days post compound treatment; type: functional; conditions: 168 h, read-out: GI; summary of the method: as §1
Cucumis sativus = experiment: Herbicidal activity against Cucumis sativus (cucumber) assessed as growth inhibition rate at 100 mg/L 7 days post compound treatment; type: functional; conditions: 168 h, read-out: GI; summary of the method: as §1

Question: How did the inhibition of growth at 100 µg/mL (Echinochloa crus-galli [1]) turn out when `CCOc1ccccc1NC(=O)N1C(=S)O[C@@H](c2ccc(Cl)nc2)[C@H]1C` (relative stereo) was run?
Answer: Its inhibition of growth at 100 µg/mL is 90%.

Question: And the Activity (Echinochloa crus-galli [2])?
Answer: Its Activity is “Active”.

Question: And the inhibition of growth at 100 µg/mL (Eclipta prostrata)?
Answer: Its inhibition of growth at 100 µg/mL is 90%.

Question: And the Activity (Echinochloa crus-galli [3])?
Answer: The Activity was “Active”.

Question: What about the inhibition of growth at 100 µg/mL (Digitaria sanguinalis) of the same molecule?
Answer: Its inhibition of growth at 100 µg/mL is 80%.

Question: What about the inhibition of growth at 100 µg/mL [4] of the same molecule?
Answer: Its inhibition of growth at 100 µg/mL is 90%.

Question: And the inhibition of growth at 100 µg/mL (Sorghum bicolor)?
Answer: Its inhibition of growth at 100 µg/mL is 70%.

Question: What about the inhibition of growth at 100 µg/mL (Cucumis sativus) of the same molecule?
Answer: Its inhibition of growth at 100 µg/mL is 90%.

Question: With `C[C@@H]1[C@H](c2ccncc2)OC(=S)N1C(=O)Nc1ccccc1[N+](=O)[O-]` (relative stereo) as the molecule, how does the inhibition of growth at 100 µg/mL (Echinochloa crus-galli [1]) read?
Answer: Its inhibition of growth at 100 µg/mL is 60%.

Question: And the Activity (Echinochloa crus-galli [2])?
Answer: Its Activity is “Active”.

Question: What about the inhibition of growth at 100 µg/mL (Eclipta prostrata) of the same molecule?
Answer: Its inhibition of growth at 100 µg/mL is 80%.

Question: And the Activity (Echinochloa crus-galli [3])?
Answer: The Activity was “Active”.

Question: And the inhibition of growth at 100 µg/mL (Digitaria sanguinalis)?
Answer: Its inhibition of growth at 100 µg/mL is 70%.

Question: What about the inhibition of growth at 100 µg/mL [4] of the same molecule?
Answer: The inhibition of growth at 100 µg/mL was 50%.

Question: What about the inhibition of growth at 100 µg/mL (Sorghum bicolor) of the same molecule?
Answer: The inhibition of growth at 100 µg/mL was 70%.

Question: And the inhibition of growth at 100 µg/mL (Cucumis sativus)?
Answer: Its inhibition of growth at 100 µg/mL is 20%.

Question: For `C[C@@H]1[C@H](c2ccccn2)OC(=S)N1C(=O)NC1CCCCC1` (relative stereo), which inhibition of growth at 100 µg/mL (Echinochloa crus-galli [1]) is on record?
Answer: Its inhibition of growth at 100 µg/mL is 70%.

Question: And the Activity (Echinochloa crus-galli [2])?
Answer: The Activity was “Active”.

Question: What about the inhibition of growth at 100 µg/mL (Eclipta prostrata) of the same molecule?
Answer: Its inhibition of growth at 100 µg/mL is 80%.

Question: And the Activity (Echinochloa crus-galli [3])?
Answer: The Activity was “Active”.

Question: What about the inhibition of growth at 100 µg/mL (Digitaria sanguinalis) of the same molecule?
Answer: The inhibition of growth at 100 µg/mL was 70%.

Question: What about the inhibition of growth at 100 µg/mL [4] of the same molecule?
Answer: The inhibition of growth at 100 µg/mL was 0%.

Question: And the inhibition of growth at 100 µg/mL (Sorghum bicolor)?
Answer: The inhibition of growth at 100 µg/mL was 0%.

Question: What about the inhibition of growth at 100 µg/mL (Cucumis sativus) of the same molecule?
Answer: Its inhibition of growth at 100 µg/mL is 0%.

Question: What does the source list for `C[C@@H]1[C@H](c2ccncc2)OC(=S)N1C(=O)NC1CCCCC1` (relative stereo)?
Answer: inhibition of growth at 100 µg/mL (Echinochloa crus-galli [1]): 90%; Activity (Echinochloa crus-galli [2]): Active; inhibition of growth at 100 µg/mL (Eclipta prostrata): 85%; Activity (Echinochloa crus-galli [3]): Active; inhibition of growth at 100 µg/mL (Digitaria sanguinalis): 80%; inhibition of growth at 100 µg/mL [4]: 80%; inhibition of growth at 100 µg/mL (Sorghum bicolor): 30%; inhibition of growth at 100 µg/mL (Cucumis sativus): 20%

Question: What does the source list for `C[C@@H]1[C@H](c2ccc(OCC(F)(F)F)nc2)OC(=S)N1C(=O)NC1CCCCC1` (relative stereo)?
Answer: inhibition of growth at 100 µg/mL (Echinochloa crus-galli [1]): 80%; Activity (Echinochloa crus-galli [2]): Active; inhibition of growth at 100 µg/mL (Eclipta prostrata): 80%; Activity (Echinochloa crus-galli [3]): Active; inhibition of growth at 100 µg/mL (Digitaria sanguinalis): 70%; inhibition of growth at 100 µg/mL [4]: 40%; inhibition of growth at 100 µg/mL (Sorghum bicolor): 60%; inhibition of growth at 100 µg/mL (Cucumis sativus): 40%

Question: Which inhibition of growth at 100 µg/mL (Echinochloa crus-galli [1]) does the source give for `CCOc1ccc([C@@H]2OC(=S)N(C(=O)Nc3ccccc3OCC)[C@@H]2C)cn1` (relative stereo) here?
Answer: The inhibition of growth at 100 µg/mL was 50%.

Question: What about the Activity (Echinochloa crus-galli [2]) of the same molecule?
Answer: Its Activity is “Active”.

Question: And the inhibition of growth at 100 µg/mL (Eclipta prostrata)?
Answer: The inhibition of growth at 100 µg/mL was 20%.

Question: What about the Activity (Echinochloa crus-galli [3]) of the same molecule?
Answer: The Activity was “Active”.

Question: And the inhibition of growth at 100 µg/mL (Digitaria sanguinalis)?
Answer: Its inhibition of growth at 100 µg/mL is 80%.

Question: What about the inhibition of growth at 100 µg/mL [4] of the same molecule?
Answer: Its inhibition of growth at 100 µg/mL is 0%.

Question: What about the inhibition of growth at 100 µg/mL (Sorghum bicolor) of the same molecule?
Answer: The inhibition of growth at 100 µg/mL was 0%.

Question: And the inhibition of growth at 100 µg/mL (Cucumis sativus)?
Answer: Its inhibition of growth at 100 µg/mL is 0%.
